The values that follow come from ChEMBL document CHEMBL1133563, “Development of new hydroxamate matrix metalloproteinase inhibitors derived from functionalized 4-aminoprolines” (J Med Chem, 2000).

One data set has as its target T1, Interstitial collagenase (Homo sapiens, UniProt P03956).
T1 sequence (P03956 whole entry): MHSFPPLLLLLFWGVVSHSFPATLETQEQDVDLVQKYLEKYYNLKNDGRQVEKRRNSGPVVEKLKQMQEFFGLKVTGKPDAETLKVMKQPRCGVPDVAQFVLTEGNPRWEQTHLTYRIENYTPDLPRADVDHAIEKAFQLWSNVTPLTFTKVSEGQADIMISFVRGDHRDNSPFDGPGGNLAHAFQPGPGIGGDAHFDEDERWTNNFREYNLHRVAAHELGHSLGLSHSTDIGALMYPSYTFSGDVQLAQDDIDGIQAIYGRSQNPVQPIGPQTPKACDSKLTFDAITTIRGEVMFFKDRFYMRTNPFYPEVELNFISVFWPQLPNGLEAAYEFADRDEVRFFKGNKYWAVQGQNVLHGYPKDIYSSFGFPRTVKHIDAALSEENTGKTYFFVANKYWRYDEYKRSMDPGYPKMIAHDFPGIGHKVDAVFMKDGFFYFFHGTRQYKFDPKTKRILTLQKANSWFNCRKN
Nature of the data set: In vitro inhibitory activity against matrix metalloprotease -1 (collagenase-1).

A further data set concerns the target T2, Matrilysin (Homo sapiens, UniProt P09237).
T2 sequence (P09237 whole entry): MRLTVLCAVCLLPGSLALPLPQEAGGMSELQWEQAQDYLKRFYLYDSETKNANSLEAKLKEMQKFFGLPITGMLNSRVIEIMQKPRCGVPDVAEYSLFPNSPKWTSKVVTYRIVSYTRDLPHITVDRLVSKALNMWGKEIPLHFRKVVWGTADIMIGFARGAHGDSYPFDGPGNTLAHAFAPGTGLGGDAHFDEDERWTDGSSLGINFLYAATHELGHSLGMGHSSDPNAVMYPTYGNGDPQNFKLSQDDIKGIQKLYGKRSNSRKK
As to the kind of experiment: In vitro inhibitory activity against matrix metalloprotease-7 (matrilysin, MMP-7). A digest of the protocol: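 Human recombinant truncated enzymes, final MMP-1 8 nM, MMP-3 16 nM, MMP-7 2 nM. Quenched-fluorescence assay with Mca-Pro-Leu-Gly-Leu-Dpa-Ala-Arg-NH₂ (4 µM) in 50 mM Tris pH 7.5, 0.2 M NaCl, 5 mM CaCl₂, 0.02% Brij-35 at 25 °C. Fluorescence (ex 328/em 393 nm) read kinetically for 30 min.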

For data set [1], the target named is 72 kDa type IV collagenase (Homo sapiens, UniProt P08253). As to the kind of experiment: In vitro inhibitory activity against matrix metalloprotease -2 (gelatinase-A).
Data set [2] has as its target T3, Collagenase 3 (Homo sapiens, UniProt P45452).
Data set [3] concerns the target T4, Stromelysin-1 (Homo sapiens, UniProt P08254). As to the kind of experiment: In vitro inhibitory activity against matrix metalloprotease -3 (stromelysin).
The target of data set [4] is T3, Collagenase 3. Nature of the data set: In vitro inhibitory activity against human recombinant matrix metalloprotease-13 (collagenase-3).
The species entered for another data set is Rattus norvegicus. Nature of the data set: Time over 100 ng/ml in fasted rats. To be noted: in vivo.
Data set [5] addresses T3, Collagenase 3. This is another data set of the same source.
Data set [6] concerns the target T4, Stromelysin-1. As to the kind of experiment: Inhibition of matrix metalloprotease-3 (stromelysin). In outline:
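Human recombinant truncated MMP-3 (E. coli-expressed), 16 nM final, with fluorogenic substrate Mca-Pro-Leu-Gly-Leu-Dpa-Ala-Arg-NH₂ at 4 µM, 25 °C, in 50 mM Tris pH 7.5, 0.2 M NaCl, 5 mM CaCl₂, 0.02% Brij-35.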

The nature of data set [7]: Pharmacokinetic half time was determined intravenously in rats. As to conditions: rat, in vivo, iv. Type of data set: ADME, organism-based. A digest of the protocol: (§1)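 Single-compound study in male Sprague-Dawley rats, dosed intravenously and orally in a parallel-group design. Parameters were derived from mean plasma concentration-time profiles.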
Data set [8] in a line: Mean (%CV) PK parameters for Vdss(mL/kg). Type of data set: ADME, organism-based. To be noted: rat, in vivo; read-out: Vdss. A digest of the protocol: as §1
Data set [9] in a line: Mean (%CV) PK parameters for CL(mL/min/kg). Type of data set: ADME, organism-based. To be noted: rat, in vivo. A digest of the protocol:
as §1

Data set [10] in a line: Compound demonstarted an oral bioavailability of […]% with the half-life time as given in rats. As to conditions: rat, in vivo. Format: ADME, organism-based.
Data set [11] in a line: Oral bioavailability measured by the ratio of […] area under concentration. Type of data set: ADME, organism-based. As to conditions: rat, in vivo. In outline:
as §1

Each structure is given as a SMILES string. A value given as a limit tells only on which side of the number the result lay.

Chain of 72 kDa type IV collagenase (P08253 whole entry): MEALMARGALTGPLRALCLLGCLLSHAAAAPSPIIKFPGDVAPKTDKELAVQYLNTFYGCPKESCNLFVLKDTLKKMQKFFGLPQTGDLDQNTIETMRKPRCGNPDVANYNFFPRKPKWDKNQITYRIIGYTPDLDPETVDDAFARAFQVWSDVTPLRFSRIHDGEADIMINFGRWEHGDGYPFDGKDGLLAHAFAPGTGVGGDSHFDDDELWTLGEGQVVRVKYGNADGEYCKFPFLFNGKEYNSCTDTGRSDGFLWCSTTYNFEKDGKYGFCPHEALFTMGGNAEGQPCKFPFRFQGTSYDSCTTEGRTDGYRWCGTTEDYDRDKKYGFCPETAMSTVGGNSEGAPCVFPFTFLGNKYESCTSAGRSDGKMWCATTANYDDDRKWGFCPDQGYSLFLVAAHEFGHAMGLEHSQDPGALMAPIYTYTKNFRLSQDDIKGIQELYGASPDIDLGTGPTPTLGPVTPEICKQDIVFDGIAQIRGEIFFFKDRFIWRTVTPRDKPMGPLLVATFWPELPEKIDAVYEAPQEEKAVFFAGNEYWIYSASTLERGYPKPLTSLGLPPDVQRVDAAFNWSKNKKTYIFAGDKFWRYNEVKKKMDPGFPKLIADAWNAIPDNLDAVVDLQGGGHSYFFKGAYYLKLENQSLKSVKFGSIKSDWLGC
T4 sequence (P08254 whole entry): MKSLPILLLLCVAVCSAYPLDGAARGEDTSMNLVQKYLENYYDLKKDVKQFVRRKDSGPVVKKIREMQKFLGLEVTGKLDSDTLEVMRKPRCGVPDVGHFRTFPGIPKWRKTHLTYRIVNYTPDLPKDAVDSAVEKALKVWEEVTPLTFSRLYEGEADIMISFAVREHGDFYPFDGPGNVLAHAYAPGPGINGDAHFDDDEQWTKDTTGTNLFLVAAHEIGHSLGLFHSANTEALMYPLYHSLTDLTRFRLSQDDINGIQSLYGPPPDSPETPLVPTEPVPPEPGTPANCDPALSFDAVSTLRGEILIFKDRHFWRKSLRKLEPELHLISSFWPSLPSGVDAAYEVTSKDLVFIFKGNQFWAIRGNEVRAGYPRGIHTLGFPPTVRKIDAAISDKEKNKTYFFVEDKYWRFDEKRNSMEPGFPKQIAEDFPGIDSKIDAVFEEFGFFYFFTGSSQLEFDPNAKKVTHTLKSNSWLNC

On to `CCCCOc1ccc(S(=O)(=O)N2C[C@@H](N3CCS(=O)(=O)CC3)C[C@@H]2C(=O)NO)cc1`, for which the IC50 is more than 1000 nM on Interstitial collagenase; 3400 nM on Matrilysin; 7 nM in data set [1]; 0.9 nM against Collagenase 3 [2]; 12 nM at Stromelysin-1 [3].

On to `COc1ccc(S(=O)(=O)N2C[C@@H](N3CCCCC3)C[C@@H]2C(=O)NO)cc1`, for which the IC50 on Collagenase 3 [4] turned out to be 1 nM; on Matrilysin, 7400 nM; in [1], 6 nM; on Stromelysin-1 [3] it was 48 nM.

Regarding `COc1ccc(S(=O)(=O)N2C[C@@H](NS(C)(=O)=O)C[C@@H]2C(=O)NO)cc1`, the IC50 is 2 nM at Collagenase 3 [4]; 260 nM at Interstitial collagenase; 2700 nM on Matrilysin; 2 nM in data set [1]; 42 nM against Stromelysin-1 [3].

For `COc1ccc(S(=O)(=O)N2C[C@@H](N3CCOCC3)C[C@@H]2C(=O)NO)cc1`, the IC50 against Interstitial collagenase turned out to be 220 nM; in data set [1] it was 6 nM; against Stromelysin-1 [3] it was 14 nM.

For `CCCCOc1ccc(S(=O)(=O)N2C[C@@H](N3C(=O)NC(SC)C3=O)C[C@@H]2C(=O)NO)cc1` (some centres not stated), the IC50 on Collagenase 3 [4] is less than 0.5 nM; against Interstitial collagenase it was 750 nM; on Matrilysin, 850 nM; in data set [1] it was 49 nM; against Stromelysin-1 [3] it was 42 nM.

Consider `CCCOc1ccc(S(=O)(=O)N2C[C@@H](N3CCOCC3)C[C@@H]2C(=O)NO)cc1`, for which the IC50 at Collagenase 3 [4] stood at 1 nM; against Interstitial collagenase, 490 nM; against Matrilysin, 16500 nM; at Stromelysin-1 [3], 7 nM. Further, the “Time over 100ng/ml” value in the data set listed under Rattus norvegicus stood at 4.5 h.

Turning to `CCCCOc1ccc(S(=O)(=O)N2C[C@@H](N3C(=O)CN(CCC)C3=O)C[C@@H]2C(=O)NO)cc1`, the IC50 at Collagenase 3 [4] was 0.3 nM; on Interstitial collagenase, 570 nM; against Matrilysin it was 1200 nM; in data set [1], 0.4 nM; against Stromelysin-1 [3], 10 nM.

Take `CCCOc1ccc(S(=O)(=O)N2C[C@@H](N3CCCC3)C[C@@H]2C(=O)NO)cc1`: the IC50 on Collagenase 3 [4] is 1 nM; against Interstitial collagenase, 310 nM; on Matrilysin it was 8700 nM; in data set [1], less than 1 nM; against Stromelysin-1 [3] it was 8 nM.

In the case of `COCCOc1ccc(S(=O)(=O)N2C[C@@H](N3C(=O)CN(C)C3=O)C[C@@H]2C(=O)NO)cc1`, the IC50 was 1800 nM on Interstitial collagenase; 9100 nM on Matrilysin; 1 nM in [1]; 4.4 nM against Collagenase 3 [2]; 26 nM against Stromelysin-1 [3]. In addition, the “Time over 100ng/ml” value in the data set listed under Rattus norvegicus came out at 0 h.

Regarding `CCCN1CC(=O)N([C@H]2C[C@H](C(=O)NO)N(S(=O)(=O)c3ccc(OCCOC)cc3)C2)C1=O`, the IC50 on Collagenase 3 [4] was 2 nM; against Interstitial collagenase, 2500 nM; on Matrilysin, 11000 nM; in [1], 2 nM; against Stromelysin-1 [3], 30 nM.

Turning to `CCCN([C@H]1C[C@H](C(=O)NO)N(S(=O)(=O)c2ccc(OC)cc2)C1)S(C)(=O)=O`, the IC50 on Collagenase 3 [4] was 0.8 nM; against Interstitial collagenase, 33 nM; against Matrilysin it was 920 nM; in data set [1], 0.8 nM; at Stromelysin-1 [3], 10 nM.

Consider `CCCN(C(=O)[C@H](C)O)[C@H]1C[C@H](C(=O)NO)N(S(=O)(=O)c2ccc(OC)cc2)C1`, for which the IC50 was 1 nM at Collagenase 3 [4]; 87 nM at Interstitial collagenase; 8500 nM against Matrilysin; 0.7 nM in [1]; 2 nM at Stromelysin-1 [3].

As to `COc1ccc(S(=O)(=O)N2C[C@@H](N)C[C@@H]2C(=O)NO)cc1`, the IC50 on Collagenase 3 [4] was determined as 5 nM; against Interstitial collagenase, 250 nM; against Matrilysin, 4300 nM; in [1] it was 6 nM; at Stromelysin-1 [3] it was 23 nM.

On to `COc1ccc(S(=O)(=O)N[C@H]2C[C@H](C(=O)NO)N(S(=O)(=O)c3ccc(OC)cc3)C2)cc1`, for which the IC50 turned out to be 2 nM at Collagenase 3 [4]; 350 nM against Interstitial collagenase; 3000 nM against Matrilysin; 3 nM in data set [1]; 36 nM against Stromelysin-1 [3].

Regarding `C=CCN1CC(=O)N([C@H]2C[C@H](C(=O)NO)N(S(=O)(=O)c3ccc(OCCC)cc3)C2)C1=O`, the IC50 worked out at 0.4 nM on Collagenase 3 [4]; 350 nM at Interstitial collagenase; 2600 nM at Matrilysin; 0.8 nM in data set [1]; 11 nM on Stromelysin-1 [3].

On to `CCCN(C(=O)[C@@H](O)CCc1ccccc1)[C@H]1C[C@H](C(=O)NO)N(S(=O)(=O)c2ccc(OC)cc2)C1`, for which the IC50 came out at 260 nM against Interstitial collagenase, 0.6 nM in [1], 12 nM on Stromelysin-1 [3] and 0.5 nM at Collagenase 3 [5].

`COc1ccc(S(=O)(=O)N2C[C@@H](N(Cc3cccnc3)S(C)(=O)=O)C[C@@H]2C(=O)NO)cc1`: the IC50 on Collagenase 3 [4] is 1 nM; against Interstitial collagenase, 74 nM; against Matrilysin, 2700 nM; in data set [1], 2 nM; against Stromelysin-1 [3], 6 nM. In the data set listed under Rattus norvegicus, the “Time over 100ng/ml” value was determined as 0 h.

For the compound `COc1ccc(S(=O)(=O)N2C[C@@H](NC(=O)[C@H](C)OCc3ccccc3)C[C@@H]2C(=O)NO)cc1`, the IC50 is 140 nM at Interstitial collagenase, 0.3 nM in data set [1] and 7 nM on Stromelysin-1 [3].

`CCCCOc1ccc(S(=O)(=O)N2C[C@@H](N3C(=O)CN(C)C3=O)C[C@@H]2C(=O)NO)cc1`: the IC50 at Matrilysin stood at 1600 nM; against Stromelysin-1 [6], 2 nM. For the same compound, the “Time over 100ng/ml” value in the data set listed under Rattus norvegicus was 0 h.

`COc1ccc(S(=O)(=O)N2C[C@@H](N(Cc3cccnc3)C(=O)C(C)C)C[C@@H]2C(=O)NO)cc1`: the IC50 at Collagenase 3 [4] amounted to 17 nM; against Interstitial collagenase, 270 nM; in data set [1] it was 2.2 nM; at Stromelysin-1 [3], 10 nM.

In the case of `COc1ccc(S(=O)(=O)N2C[C@@H](NC(=O)[C@H](Cc3ccccc3)OCc3ccccc3)C[C@@H]2C(=O)NO)cc1`, the IC50 at Collagenase 3 [4] was 2 nM; on Interstitial collagenase it was 240 nM; in [1] it was 0.2 nM; against Stromelysin-1 [3], 10 nM.

Consider `CCCCOc1ccc(S(=O)(=O)N2C[C@@H](N3CCOCC3)C[C@@H]2C(=O)NO)cc1`, for which the IC50 against Interstitial collagenase is 920 nM; against Matrilysin, 5400 nM; in data set [1], 4 nM; against Collagenase 3 [2], 0.6 nM; against Stromelysin-1 [3] it was 5 nM. Also, the half-life in data set [7] was 0.4 h; in [10] it was 1.7 h. In data set [8], the Vd is 0.408 L/kg. This compound also had a clearance in data set [9] of 30 mL/min/kg. In addition, in [11], the bioavailability amounted to 6%. For the same compound, the “Time over 100ng/ml” value in the data set filed under Rattus norvegicus amounted to 3.5 h.

For `C=CCN1CC(=O)N([C@H]2C[C@H](C(=O)NO)N(S(=O)(=O)c3ccc(OCCOC)cc3)C2)C1=O`, the IC50 on Collagenase 3 [4] turned out to be 2 nM; at Interstitial collagenase it was 2900 nM; at Matrilysin it was 11000 nM; in data set [1], 2 nM; against Stromelysin-1 [3], 46 nM.

Take `CCCCOc1ccc(S(=O)(=O)N2C[C@@H](NS(C)(=O)=O)C[C@@H]2C(=O)NO)cc1`: the IC50 came out at 0.7 nM on Collagenase 3 [4], 1300 nM against Interstitial collagenase, 3900 nM on Matrilysin and 0.8 nM in [1].

`CCCCOc1ccc(S(=O)(=O)N2C[C@@H](N3C(=O)NC(C)(C)C3=O)C[C@@H]2C(=O)NO)cc1`: the IC50 against Interstitial collagenase is 780 nM; at Matrilysin, 450 nM; in data set [1], 2 nM; against Collagenase 3 [2], less than 0.5 nM; at Stromelysin-1 [3], 3 nM.

Regarding `C=CCN1CC(=O)N([C@H]2C[C@H](C(=O)NO)N(S(=O)(=O)c3ccc(OCCCC)cc3)C2)C1=O`, the IC50 at Collagenase 3 [4] amounted to 0.4 nM; against Interstitial collagenase it was 480 nM; at Matrilysin, 1000 nM; at Stromelysin-1 [3], 7 nM. Also, in the data set listed under Rattus norvegicus, the “Time over 100ng/ml” value was 4 h.
